Bioassay records: PubChem, several laboratories
Most compounds without a hit are left out; they make up all but 1.9% or so of the library.
S1P1 ag-PAM – S1P1 agonists and agonism potentiators, primary screen, cell-based, primary and confirmation screens, CRE-bla reporter; activation, % at 9.5 µM; AID 449, 2006; Sphingosine 1-phosphate receptor 1 (Homo sapiens), P21453; S1P1 CRE-bla cells, forskolin, beta-lactamase FRET, potentiator mode; S1P1 agonist co-added at EC20, 2 nM; 100% = saturating reference agonist, 0% = basal; actives 0.57% (n = 56,000);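 active = activation above a cutoff set at the mean activation of all tested compounds plus 3 SD, cut at about 54% in these data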;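 note: forskolin at 4 µM as EC80 and the EC20 agonist is SEW2871; 100% = SEW2871 at its EC100 plus forskolin at EC80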
Target sequence (P21453 whole entry, looked up): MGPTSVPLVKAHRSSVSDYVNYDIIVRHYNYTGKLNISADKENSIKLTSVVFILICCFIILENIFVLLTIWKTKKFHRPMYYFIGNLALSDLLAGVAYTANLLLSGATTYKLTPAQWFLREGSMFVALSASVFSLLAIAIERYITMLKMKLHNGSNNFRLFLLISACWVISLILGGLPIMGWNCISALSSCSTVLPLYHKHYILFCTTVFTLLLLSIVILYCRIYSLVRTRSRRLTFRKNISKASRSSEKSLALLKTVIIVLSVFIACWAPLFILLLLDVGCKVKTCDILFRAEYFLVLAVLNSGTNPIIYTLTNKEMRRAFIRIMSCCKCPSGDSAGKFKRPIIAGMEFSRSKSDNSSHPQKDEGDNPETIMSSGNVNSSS
HEK293 NFkB inh – inhibitors of PMA/ionomycin-induced NF-kB reporter, primary screen, antigen receptor NF-kB inhibitor project, cell-based, HEK-293 luciferase reporter, luminescence | inhibition, % at 3 µM | HEK-293 NF-kB luciferase reporter | actives 0.21% (n = 62,000) | AID 465, 2006;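 active = inhibition above the mean of all tested compounds plus 3 SD, cut at about 40% in these data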;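 note: 0% = stimulated DMSO wells and 100% = 10 µM reference inhibitor 5653914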
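System: NF-kB luciferase reporter HEK-293 cells | Replication: Single test | Control set: DMSO vs reference inhibitor | Evaluation: % inhibition | Schedule: 1 h pretreatment, 16 h stimulation, 37 °C | Probe or stimulus: PMA with ionomycin | Compound dosing: One dose, 3 µM | Detection: Luciferase luminescence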
Jurkat viability – cytotoxicity toward Jurkat T cells, primary screen, cytotoxicity control, cell-based, Jurkat E6.1, 60K MLSMR library | Jurkat E6.1 viability, ATP luminescence, 48 h | inhibition, % at 4 µM | actives 1.2% (n = 56,000) | AID 463, 2006;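 active = inhibition above the mean inhibition of all tested compounds plus 3 SD, cut at about 28% in these data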
SK-BR-3 tox 24h – SK-BR-3 proliferation inhibitors, primary screen, cell-based, human, 24 h | SK-BR-3 viability, CellTiter-Glo ATP luminescence; hits give low values | viability, % at 10 µM | actives 0.47% (n = 41,000) | AID 847, 2007;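 active = viability at or below the median of all test compounds minus 3 SD, in both replicates if run twice, cut at about 45% in these data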;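 note: 100% = median untreated cell wells and 0% = median positive control drug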
Numbers without * were called inactive; nt = not tested or not shown.

SMILES | S1P1 ag-PAM | HEK293 NFkB inh | Jurkat viability | SK-BR-3 tox 24h
CCN(CC)S(=O)(=O)c1ccc(C(=O)Nc2nnc(C(C)C)s2)cc1 | 8 | 0 | -15 | nt
COc1ccc(-n2c(SCC(=O)Nc3cc(C)on3)nc3c(c2=O)SCC3)cc1 | -20 | 15 | -2 | nt
O=C(O)c1cccc(COc2ccc(CO)cc2Cl)c1 | nt | 94* | 7 | 107
COc1ccccc1Oc1ccc2c(c1)C(=O)N(c1cccc(O)c1)C2=O | 94* | 14 | 10 | nt
COc1ccc2c(c1OC)C(=O)N(c1cccc(C)c1)C2=O | -2 | 15 | 9 | nt
Cc1ccc(OCc2nc(-c3ccccn3)no2)c(Br)c1 | 16 | -15 | 1 | 77
O=C(O)[C@@H]1CCCC[C@@H]1C(=O)N1CCc2ccccc2C1CN1C(=O)c2ccccc2C1=O (stereo partly drawn) | -2 | 59* | 2 | 93
Nc1nnnn1/N=C/C=C/c1ccccc1 | 15 | 7 | -3 | 90
CCOC(=O)CN1C(=O)C(C)(C)Oc2ccc(C(=O)Nc3ccccc3OC)cc21 | 90* | 9 | 8 | 79
Oc1ccc(Cl)cc1CNc1ccc(Br)cn1 | 11 | -4 | 56* | 100
CC1CCN(c2nc3ccc(C(=O)O)cc3s2)CC1 | -20 | 83* | 4 | nt
CCOC(=O)CSC1=C(C#N)C(c2ccc(C)s2)CC(=O)N1 (stereo not drawn) | -2 | 23 | 86* | 118
CC(=O)c1ccc(-c2nc3c4ccccc4ccn3c2C(C)=O)o1 | -59 | 89* | 1 | nt
COC(=O)Nc1ccc(S(=O)(=O)N2CCCc3ccccc32)cc1 | 31 | 33 | 88* | 104
COCc1nnc(NC(=O)c2ccc(S(=O)(=O)N3CCCCCC3)cc2)o1 | 8 | 18 | -2 | 47
c1csc(Cc2nc(-c3ccc(-n4cccc4)cc3)no2)c1 | 30 | 3 | 5 | nt
CCSC1=C(C#N)C(c2ccc(C)s2)CC(=O)N1 (stereo not drawn) | 0 | 15 | 0 | 112
O=C(Nc1nnc(-c2cccs2)o1)c1cccc(C(F)(F)F)c1 | -2 | 0 | 64* | nt
CCOc1ccc(C2CC(=O)c3c([nH]c(C(=O)OC)c3C)C2)cc1OC (stereo not drawn) | nt | 8 | nt | nt
Cc1cccc(N2CCN(C(=O)c3ccc(Cl)c(S(=O)(=O)NCc4ccco4)c3)CC2)c1C | -6 | 12 | 84* | nt
CCC1CCCCN1C(=O)CSc1nnc(-c2c[nH]c3ccccc23)o1 (stereo not drawn) | 79* | 18 | 6 | 84
COc1cccc(N2CCN(C(=O)c3[nH]c(C)c(C(C)=O)c3C)CC2)c1 | 3 | 31 | 91* | nt
COc1ccc(N2CCN(Cc3nc4c(c(=O)n(C)c(=O)n4C)n3Cc3ccccc3C)CC2)cc1 | -18 | 20 | -2 | nt
O=C(Nc1ccc2c(c1)OCO2)c1cccc2c1C(=O)N(Cc1cccnc1)C2 | -9 | 15 | 0 | nt
COc1ccc(S(=O)(=O)NCCSCc2ccco2)cc1Cl | -2 | 13 | 1 | 89
SMILES | S1P1 ag-PAM | HEK293 NFkB inh | Jurkat viability | SK-BR-3 tox 24h
Cc1noc(C)c1COc1cccc(C(=O)OCC(=O)N2CC(=O)Nc3ccccc32)c1 | 4 | -4 | 84* | nt
CCOC(=O)N1CCN(C(=O)c2cc(-c3ccc(OCC)cc3)nc3ccccc23)CC1 | -2 | 24 | 87* | nt
Cc1cccc(N2CCN(C(=O)C3CCN(c4nnc(-n5cccc5)s4)CC3)CC2C)c1 (stereo not drawn) | 32 | 20 | 9 | nt
CC(=O)c1c(C)[nH]c(C(=O)OCCCCN2C(=O)c3ccccc3C2=O)c1C | 97* | 31 | 67* | nt
Cc1nc2ccccc2n1CC(=O)NCc1ccccc1 | 24 | 18 | 41* | 113
COc1cccc(OCC(=O)Nc2c(C(=O)Nc3ccc(OC)cc3OC)oc3ccccc23)c1 | -28 | 8 | -5 | nt
CCCn1c(NC(=O)c2cccc(S(=O)(=O)N3CCCC3)c2)nc2ccccc21 | 74* | 32 | 44* | nt
CN(C(=O)c1cnccn1)c1nnc(-c2cccnc2)s1 | 7 | 1 | -7 | nt
Cc1c(C(=O)OCCOC(C)C)[nH]c2c1C(=O)CC(c1ccco1)C2 (stereo not drawn) | -12 | 48* | 100* | nt
CCOc1ccc(-c2nnc(-c3cccs3)o2)cc1OCC | 104* | 1 | -3 | 88
CCOC(=O)c1[nH]c2c(c1C)C(=O)CC(c1ccco1)C2 (stereo not drawn) | -10 | 41* | 100* | nt
CCOC(=O)C1=C(NC(=O)c2ccc(Br)o2)Nc2ccccc2N=C1 | -4 | 10 | 6 | 79
